# DNA FID counter: compounds displacing fluorescent DNA intercalator, primary screen, artefact control for HCV NS3 helicase inhibitor project, biochemical, FID fluorescence; inhibition, % at 7.9 µM; 290,000 compounds, 0.17% hits; DNA fluorescent intercalator displacement; in the data active = inhibition above about 37%;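 note: higher means more ethidium bromide displaced from hairpin DNA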
# NS3 helicase inh: inhibitors of HCV NS3 helicase, primary screen, biochemical, Cy5 molecular beacon fluorescence; inhibition, % at 10.9 µM; 290,000 compounds, 0.56% hits; Hepatitis C virus NS3 helicase; NS3 helicase DNA unwinding; AID 1800, 2009;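 active = inhibition above the mean of all tested compounds plus 3 SD, set per campaign, cut at about 35% in these data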
#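 System: Hepatitis C virus NS3 helicase domain fragment enzyme | Reagent: Annealed dual-labelled DNA beacon duplex, ATP-started | Compound dosing: 10.9 µM single point, 0.8% DMSO | Incubation: 1 h reaction at 25 °C, ATP-initiated | Technique: Cy5 fluorescence | Evaluation: Percent inhibition from t60/t0 fluorescence ratio | Benchmarks: Low DMSO, high thioflavine S at 110 µM | Replication: Singlicate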
# GPR7 antagonist: GPR7 receptor antagonists, primary screen, cell-based, fluorescence, single concentration; inhibition, % at 4.4 µM; AID 1861, 2009; GPR7-expressing cells, fluorescence antagonist assay; 290,000 compounds, 1.1% hits; in the data active = inhibition above about 16%, passing the limit was not always enough;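 note: cells stimulated with the agonist NPW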
# Target sequence (P48145 whole entry, looked up): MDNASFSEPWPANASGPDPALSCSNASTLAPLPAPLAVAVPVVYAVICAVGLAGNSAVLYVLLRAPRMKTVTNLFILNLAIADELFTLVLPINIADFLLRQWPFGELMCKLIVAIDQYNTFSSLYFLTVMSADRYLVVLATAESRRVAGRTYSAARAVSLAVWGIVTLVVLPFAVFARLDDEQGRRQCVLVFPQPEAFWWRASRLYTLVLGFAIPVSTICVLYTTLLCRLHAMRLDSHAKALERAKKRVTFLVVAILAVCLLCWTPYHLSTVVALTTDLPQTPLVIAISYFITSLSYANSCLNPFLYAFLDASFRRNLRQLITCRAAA
# EBNA-1 inh: EBNA-1 DNA-binding inhibitors, primary screen, biochemical, fluorescence polarization. inhibition, % at 14.8 µM. 300,000 compounds, 0.34% hits. AID 1950, 2009; in the data active = inhibition above about 28%
# ZTA DNA inh: counter-screen for EBNA-1 inhibitors: inhibitors of Epstein-Barr virus ZTA; ZTA-DNA binding, fluorescence polarization; P03206; 320,000 compounds, 0.15% hits; inhibition, % at 11 µM; in the data active = inhibition above about 33%
# Target sequence (P03206 whole entry, looked up): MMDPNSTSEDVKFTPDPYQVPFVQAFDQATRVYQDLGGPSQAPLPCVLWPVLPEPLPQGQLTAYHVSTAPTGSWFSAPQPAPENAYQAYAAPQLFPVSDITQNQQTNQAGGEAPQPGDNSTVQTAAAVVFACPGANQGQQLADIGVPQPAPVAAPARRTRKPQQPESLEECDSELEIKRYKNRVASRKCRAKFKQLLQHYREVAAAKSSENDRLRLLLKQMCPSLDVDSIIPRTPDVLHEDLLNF
# GPR7 antag conf: GPR7 receptor antagonists, confirmation, cell-based, fluorescence, single concentration. GPR7-expressing cells, calcium fluorescence antagonist mode. inhibition, % at 4.4 µM. shares compounds with GPR7 antagonist. AID 1952, 2009. 2,400 compounds, 52% hits; in the data active = inhibition above about 24%;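 note: stimulated with the GPR7 agonist NPW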
# MCHR1 antagonist: MCHR1 antagonists in cells, counter-screen for GPR7 antagonist project, cell-based, fluorescence, human; shares compounds with GPR7 antagonist; MCHR1-expressing cells, fluorescence antagonist assay; inhibition, % at 4.4 µM; 2,400 compounds, 62% hits; in the data active = inhibition above about 22%
# A number is an active result; – = inactive; · = not tested or not shown. Most compounds without a hit are left out; they make up all but 2% or so of the library.
SMILES,DNA FID counter,NS3 helicase inh,GPR7 antagonist,EBNA-1 inh,ZTA DNA inh,GPR7 antag conf,MCHR1 antagonist
Cc1nc(Nc2ccc(Cl)cc2)c2oc3ccccc3c2n1,–,–,–,–,–,·,·
O=C(Oc1cccc(NC(=O)c2ccccc2Cl)c1)c1ccc([N+](=O)[O-])cc1,–,–,34.7,–,–,43.3,55.6
Cc1ccc(N(CC(=O)Nc2ccc(-c3nc4ccc(C)cc4s3)cc2)S(C)(=O)=O)cc1,–,–,–,–,–,·,·
CC1CCCN(CCCNS(=O)(=O)c2ccc3c(c2)CCN3C(=O)C2CC2)C1 (stereo unspecified),–,–,–,–,–,·,·
COCCn1nnnc1C(c1ccc(OC)cc1OC)N1CCN(c2ccccc2)CC1 (stereo unspecified),–,–,–,–,–,·,·
Cc1ccc(NC(=O)c2ccc(NCCc3ccccc3)c([N+](=O)[O-])c2)cc1F,–,–,–,–,–,·,·
CC(C#N)(NC(=O)CN1CCN(S(=O)(=O)c2ccccc2Cl)CC1)C1CC1 (stereo unspecified),·,·,·,·,–,·,·
CC(=O)c1cccc(NC(=O)c2ccc(N(C)S(=O)(=O)c3ccc(C)cc3)cc2)c1,–,–,30.5,–,–,–,37.5
O=C(Nc1ccc(Cl)c(S(=O)(=O)N2CCOCC2)c1)c1ccc(OCC2CCCO2)cc1 (stereo unspecified),–,–,40.5,–,–,47.5,89.6
O=C(c1cccs1)N1CCN(c2nc3ccccc3s2)CC1,–,–,–,–,–,·,·
CNC[C@H](Cc1ccccc1)NC[C@@H](Cc1cccc2ccccc12)NCCc1ccc(C)cc1,36.9,–,43.4,–,–,67.3,75.8
CN(C)CCCNC(=O)c1ccc(-c2nc(-c3ccc(Cl)cc3)cs2)cc1,–,–,41,–,–,91,92
CCOC(=O)c1sc(NC(=O)CC(C)c2ccccc2)nc1C (stereo unspecified),–,–,34,–,–,37,28
CC1Sc2ccc(S(=O)(=O)CCC(=O)NC3CCCCC3C)cc2NC1=O (stereo unspecified),–,–,–,–,–,·,·
O=C(Nc1cccc(F)c1)C1CCCN(C(=O)c2ccc(Cl)cc2)C1 (stereo unspecified),·,·,·,·,–,·,·
CCOC(=O)c1c(NC(=O)CSc2nc3ccc(C)cc3[nH]2)sc2c1CC(C)(C)NC2(C)C,·,·,·,–,–,·,·
CCCCn1c(SCC(=O)NC2CCCC2)nnc1-c1ccco1,–,–,–,–,–,·,·
CCCN(CC(=O)Nc1c(C)cccc1CC)C(=O)SCC,–,–,–,–,–,·,·
COc1ccc(C(CCNC(C)c2ccccc2)c2ccc(F)cc2)cc1 (stereo unspecified),–,–,40,–,–,47,56
Cc1cccc(C(=O)OC(C)C(=O)NCC2CCCCC2)c1O (stereo unspecified),·,·,·,·,–,·,·
Cc1cc(Cl)ccc1OC(C)C(=O)N1CCCN(C(=O)C(C)Oc2ccc(Cl)cc2C)CC1 (stereo unspecified),–,–,32.3,–,–,62.8,70.8
O=[N+]([O-])c1ccc(N2CCN(Cc3ccccc3)CC2)nc1,–,–,22.5,–,–,27.2,–
COc1ccc(CN(C)C(=O)c2cnc(C)cn2)c(OC)c1OC,–,–,–,–,–,·,·
CC(=O)c1cccc(NC(=O)c2ccc(N(Cc3ccc(C)cc3)S(C)(=O)=O)cc2)c1,–,–,36.7,–,–,–,49.5
C[C@@H](C(=O)NCCc1ccccc1F)N1C(=O)N2CCc3c([nH]c4ccccc34)[C@@]2(C)C1=O,–,–,25,–,–,–,34
SMILES,DNA FID counter,NS3 helicase inh,GPR7 antagonist,EBNA-1 inh,ZTA DNA inh,GPR7 antag conf,MCHR1 antagonist
O=C(c1csc2c1CCCC2)N1CCN(c2ccccc2)CC1,–,–,34.6,–,–,–,–
CC(c1ccccc1C(O)(c1ccccc1)c1ccccc1)N(C)C (stereo unspecified),–,–,68.3,–,–,91.7,96.2
CN(c1ccccc1)S(=O)(=O)c1ccc(NC(=O)c2nc(S(C)(=O)=O)ncc2Cl)cc1,–,–,92,–,–,91,102
O=C(CN1C(=O)COc2ccc(S(=O)(=O)N3CCCC3)cc21)NC1CCCCCCC1,–,–,27,–,–,–,–
CCCSC(=O)N(CC)CC(=O)Nc1c(CC)cccc1CC,–,–,26,–,–,26,22
Cc1ccc(CN(c2ccc(C(=O)Nc3ccc4c(c3)OCO4)cc2)S(C)(=O)=O)cc1,–,–,–,–,–,·,·
CCN(/N=C/C=C/c1ccccc1)c1cc(=O)n(C)c(=O)[nH]1,–,–,–,–,–,·,·
O=C(CSc1nnc(N2CCCC2)n1-c1ccccc1Cl)N1CCN(c2ccccn2)CC1,·,·,·,·,–,·,·
CCCC(=O)Nc1cc(C(=O)N(C)CC(OC)OC)ccc1S(=O)(=O)c1ccc(C)cc1,–,–,–,–,–,·,·
C#CCOCCOCCOCCNc1nc(N2CCN(C(=O)CCCCCCCCCCNC(=O)[C@@H](CCSC)n3cc(CCO)nn3)CC2)nc(N2CCN(C(=O)CCCCCCCCCCNC(=O)[C@H](CO)n3cc(CCCCCN)nn3)CC2)n1,·,·,·,–,–,·,·
CCOC(=O)Cn1cc(/C=N/NC(=O)c2cc3ccccc3o2)c2ccccc21,–,–,25.6,–,–,–,28.2
O=C(Oc1ccc(C(=S)N2CCC(O)CC2)cc1)c1ccc(Cl)cc1,–,–,25.5,–,–,34.2,38.0
CC(C)N(CC#CCC(O)(c1ccccc1)c1ccccc1)C(C)C,–,–,–,–,–,·,·
CC(C)C(C)NC(=O)COC(=O)C1CCN(S(=O)(=O)c2ccc3c(c2)OCCO3)CC1 (stereo unspecified),·,·,·,–,–,·,·
CCCCN(C(=O)CCSc1ccc(F)cc1)c1c(N)n(Cc2ccccc2)c(=O)[nH]c1=O,·,·,·,–,–,·,·
CCN1CCN(CCNC(=O)c2ccc(/C=C3/Sc4ccccc4N(Cc4ccccc4C)C3=O)cc2)CC1,–,–,26.4,·,·,82.8,90.8
C[C@H](N)C(=O)OCc1ccc([N+](=O)[O-])cc1,–,–,–,–,–,·,·
Clc1ccc(OCCCNCc2ccccc2)c(Br)c1,–,–,25.5,–,–,39.8,54.4
CSCCC(NC(=O)c1ccco1)C(=O)OC(C)C(=O)NC(=O)NC1CCCCC1 (stereo unspecified),–,–,29.3,–,–,–,48.2
CCOc1ccc(N(CC(=O)N2CCN(Cc3ccccc3)CC2)S(C)(=O)=O)cc1,–,–,–,–,–,·,·
O=S1(=O)N=C(N(CCO)/N=C/c2ccc(Cl)cc2)c2ccccc21,–,–,–,–,–,·,·
CCCN(C(=O)Cc1csc(-c2ccccc2)n1)C1CCS(=O)(=O)C1 (stereo unspecified),·,·,·,·,–,·,·
CCC(C)NCCOCCOc1ccc(Cl)cc1Br (stereo unspecified),–,–,46.5,–,–,–,–
O=[N+]([O-])c1ccc(N2CCN(c3cccc(Cl)c3)CC2)nc1,–,–,50.7,–,–,28.7,69.7
N#CC1(c2ccccc2)CCC(NCCc2ccccc2)CC1 (stereo unspecified),–,–,40,–,–,–,–
C[C@@H](C(=O)NCCc1ccccc1)N1C(=O)N2CCc3c([nH]c4ccccc34)[C@@]2(C)C1=O,–,–,24,–,–,–,27

# Source: PubChem BioAssay (The Scripps Research Institute Molecular Screening Center)
